From ChEMBL document CHEMBL1649560, “Beta-lactamase-mediated beta-lactam resistance in Campylobacter species: prevalence of Cj0299 (bla OXA-61) and evidence for a novel beta-Lactamase in C. jejuni” (2009)
In brackets after ≈: the same amount, converted by molar mass.

Experiments:
Assay type in all cases: functional
[1] = tested on: Campylobacter jejuni; assay: Antibacterial activity against bla gene-positive and nitrocefin reaction-positive beta-lactamase harboring Campylobacter jejuni isolate P1093 by NCCLS agar doubling dilution method
How it was run: (§1)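 MICs of β-lactams by agar doubling dilution following the NCCLS (CLSI) Campylobacter Working Group procedure, with C. jejuni NCTC 11168 and C. coli NCTC 11366 as controls. Isolates were from UK poultry flocks. β-Lactamase status was set by Cj0299 PCR (281-bp amplimer) and by a nitrocefin colour change of sonicated lysate within 5 min, or within 30 min on repeat.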

[2] = tested on: Campylobacter jejuni; assay: Antibacterial activity against bla gene-positive and nitrocefin reaction-positive beta-lactamase harboring Campylobacter jejuni isolate P286 by NCCLS agar doubling dilution method
How it was run: (§2)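 MICs by agar doubling dilution per the NCCLS (now CLSI) Campylobacter Working Group method. Isolates came from UK chicken flocks (feces, ceca or farm environment), 2000–2006. C. jejuni NCTC 11168 and C. coli NCTC 11366 served as control strains. The ampicillin resistance cutoff was 8 μg/ml; BSAC/CLSI Enterobacteriaceae guidelines were used for other agents.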

[3] = tested on: Campylobacter coli; assay: Antibacterial activity against bla-positive and beta-lactamase-weakly positive Campylobacter coli isolate P1627 by NCCLS agar doubling dilution method; how it was run: as §2
[4] = tested on: Campylobacter jejuni; assay: Antibacterial activity against bla gene-positive and nitrocefin reaction-positive beta-lactamase harboring Campylobacter jejuni isolate P338 by NCCLS agar doubling dilution method; how it was run: as §2
[5] = tested on: Campylobacter jejuni; assay: Antibacterial activity against bla gene-positive and nitrocefin reaction-positive beta-lactamase harboring Campylobacter jejuni isolate P285 by NCCLS agar doubling dilution method; how it was run: as §2
[6] = tested on: Campylobacter coli; assay: Antibacterial activity against bla gene-positive and nitrocefin reaction-positive beta-lactamase harboring Campylobacter coli isolate P1826 by NCCLS agar doubling dilution method; how it was run: as §1
[7] = tested on: Campylobacter jejuni; assay: Antibacterial activity against bla gene-positive and nitrocefin reaction-positive beta-lactamase harboring Campylobacter jejuni isolate P1730 by NCCLS agar doubling dilution method; how it was run: as §2
[8] = tested on: Campylobacter jejuni; assay: Antibacterial activity against Campylobacter jejuni isolate P1093 harboring blaOXA-61::cat gene by NCCLS agar doubling dilution method
How it was run: (§3)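 Agar doubling dilution MICs (NCCLS/CLSI Campylobacter Working Group method) against Cj0299-inactivated mutants. Mutants were made by transforming the C. jejuni isolate with pCI and selecting on Mueller-Hinton agar with 10 μg/ml chloramphenicol for 3–5 days. Chromosomal insertion was confirmed by PCR with Cj0299 and cat primers.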

[9] = tested on: Campylobacter jejuni; assay: Antibacterial activity against Campylobacter jejuni isolate P270 harboring blaOXA-61::cat gene by NCCLS agar doubling dilution method
[10] = tested on: Campylobacter jejuni; assay: Antibacterial activity against bla gene-positive and nitrocefin reaction-negative beta-lactamase harboring Campylobacter jejuni isolate P1699 by NCCLS agar doubling dilution method; how it was run: as §1
[11] = tested on: Campylobacter coli; assay: Antibacterial activity against Campylobacter coli by NCCLS agar doubling dilution method
How it was run: (§4)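 MICs by agar doubling dilution following the NCCLS (CLSI) Campylobacter Working Group procedure, applied to ampicillin- and amoxicillin-resistant isolates from UK chicken flocks (2000–2006). C. jejuni NCTC 11168 and C. coli NCTC 11366 served as control strains. Resistance was called at an ampicillin cutoff of 8 μg/ml. Other agents were judged against Enterobacteriaceae guidelines (BSAC, CLSI).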

[12] = tested on: Campylobacter jejuni; assay: Antibacterial activity against bla gene-negative and nitrocefin reaction-negative beta-lactamase harboring Campylobacter jejuni isolate P850 by NCCLS agar doubling dilution method; how it was run: as §1
[13] = tested on: Campylobacter jejuni; assay: Antibacterial activity against bla gene-positive and nitrocefin reaction-positive beta-lactamase harboring Campylobacter jejuni isolate P1618 by NCCLS agar doubling dilution method; how it was run: as §1
[14] = tested on: Campylobacter jejuni; assay: Antibacterial activity against bla gene-positive and nitrocefin reaction-negative beta-lactamase harboring Campylobacter jejuni NCTC 11168 by NCCLS agar doubling dilution method; how it was run: as §1
[15] = tested on: Campylobacter coli; assay: Antibacterial activity against bla gene-positive and nitrocefin reaction-positive beta-lactamase harboring Campylobacter coli isolate P321 by NCCLS agar doubling dilution method; how it was run: as §1
[16] = tested on: Campylobacter jejuni; assay: Antibacterial activity against bla gene-negative and nitrocefin reaction-negative beta-lactamase harboring Campylobacter jejuni isolate P835 by NCCLS agar doubling dilution method; how it was run: as §1
[17] = tested on: Campylobacter jejuni; assay: Antibacterial activity against bla gene-positive and nitrocefin reaction-negative beta-lactamase harboring Campylobacter jejuni isolate P1698 by NCCLS agar doubling dilution method; how it was run: as §1
[18] = tested on: Campylobacter jejuni; assay: Antibacterial activity against Campylobacter jejuni by NCCLS agar doubling dilution method; how it was run: as §4
[19] = tested on: Campylobacter jejuni; assay: Antibacterial activity against bla gene-positive and nitrocefin reaction-positive beta-lactamase harboring Campylobacter jejuni isolate P1650 by NCCLS agar doubling dilution method; how it was run: as §1
[20] = tested on: Campylobacter jejuni; assay: Antibacterial activity against bla gene-positive and nitrocefin reaction-positive beta-lactamase harboring Campylobacter jejuni isolate P305 by NCCLS agar doubling dilution method; how it was run: as §2
[21] = tested on: Campylobacter jejuni; assay: Antibacterial activity against bla gene-positive and nitrocefin reaction-positive beta-lactamase harboring Campylobacter jejuni isolate P790 by NCCLS agar doubling dilution method; how it was run: as §2
[22] = tested on: Campylobacter jejuni; assay: Antibacterial activity against bla gene-negative and nitrocefin reaction-negative beta-lactamase harboring Campylobacter jejuni isolate P1962 by NCCLS agar doubling dilution method; how it was run: as §1
[23] = tested on: Campylobacter jejuni; assay: Antibacterial activity against bla gene-negative and nitrocefin reaction-positive beta-lactamase harboring Campylobacter jejuni isolate P843 by NCCLS agar doubling dilution method; how it was run: as §1
[24] = tested on: Campylobacter jejuni; assay: Antibacterial activity against bla gene-negative and nitrocefin reaction-positive beta-lactamase harboring Campylobacter jejuni isolate P854 by NCCLS agar doubling dilution method; how it was run: as §1
[25] = tested on: Campylobacter jejuni; assay: Antibacterial activity against Campylobacter jejuni isolate P338 harboring blaOXA-61::cat gene by NCCLS agar doubling dilution method; how it was run: as §3
[26] = tested on: Campylobacter jejuni; assay: Antibacterial activity against bla gene-positive and nitrocefin reaction-positive beta-lactamase harboring Campylobacter jejuni isolate P316 by NCCLS agar doubling dilution method; how it was run: as §2

| Structure (SMILES) | MIC [1] | MIC [2] | MIC [3] | MIC [4] | MIC [5] | MIC [6] | MIC [7] | MIC [8] | MIC [9] | MIC [10] | MIC50 [11] | MIC90 [11] | MIC [12] | MIC [13] | MIC [14] | MIC [15] | MIC [16] | MIC [17] | MIC50 [18] | MIC90 [18] | also measured |
| --- | --- | --- | --- | --- | --- | --- | --- | --- | --- | --- | --- | --- | --- | --- | --- | --- | --- | --- | --- | --- | --- |
| CO[C@@]1(NC(=O)Cc2cccs2)C(=O)N2C(C(=O)O)=C(COC(N)=O)CS[C@@H]21 [CEFOXITIN] | 128 µg/mL (≈ 299 µM) | 256 µg/mL (≈ 599 µM) | 64 µg/mL (≈ 150 µM) | 512 µg/mL (≈ 1200 µM) | 256 µg/mL (≈ 599 µM) | 128 µg/mL (≈ 299 µM) | 256 µg/mL (≈ 599 µM) | 128 µg/mL (≈ 299 µM) | 32 µg/mL (≈ 74.9 µM) | 128 µg/mL (≈ 299 µM) | 128 µg/mL (≈ 299 µM) | > 256 µg/mL | 256 µg/mL (≈ 599 µM) | 256 µg/mL (≈ 599 µM) | 32 µg/mL (≈ 74.9 µM) | 64 µg/mL (≈ 150 µM) | 256 µg/mL (≈ 599 µM) | 128 µg/mL (≈ 299 µM) | 128 µg/mL (≈ 299 µM) | 256 µg/mL (≈ 599 µM) | MIC [19]: 128 µg/mL (≈ 299 µM); MIC [20]: 128 µg/mL (≈ 299 µM); MIC [21]: 64 µg/mL (≈ 150 µM); MIC [22]: 256 µg/mL (≈ 599 µM); MIC [23]: 256 µg/mL (≈ 599 µM); MIC [24]: 128 µg/mL (≈ 299 µM); MIC [25]: 512 µg/mL (≈ 1200 µM); MIC [26]: 128 µg/mL (≈ 299 µM) |
| CO/N=C(\C(=O)N[C@@H]1C(=O)N2C(C(=O)O)=C(COC(N)=O)CS[C@H]12)c1ccco1 [CEFUROXIME] | 128 µg/mL (≈ 302 µM) | 128 µg/mL (≈ 302 µM) | 64 µg/mL (≈ 151 µM) | 128 µg/mL (≈ 302 µM) | 128 µg/mL (≈ 302 µM) | 64 µg/mL (≈ 151 µM) | 128 µg/mL (≈ 302 µM) | 128 µg/mL (≈ 302 µM) | 64 µg/mL (≈ 151 µM) | 64 µg/mL (≈ 151 µM) | 128 µg/mL (≈ 302 µM) | 256 µg/mL (≈ 603 µM) | 128 µg/mL (≈ 302 µM) | 256 µg/mL (≈ 603 µM) | 32 µg/mL (≈ 75.4 µM) | 64 µg/mL (≈ 151 µM) | 64 µg/mL (≈ 151 µM) | 64 µg/mL (≈ 151 µM) | 128 µg/mL (≈ 302 µM) | 128 µg/mL (≈ 302 µM) | MIC [19]: 128 µg/mL (≈ 302 µM); MIC [20]: 64 µg/mL (≈ 151 µM); MIC [21]: 64 µg/mL (≈ 151 µM); MIC [22]: 64 µg/mL (≈ 151 µM); MIC [23]: 64 µg/mL (≈ 151 µM); MIC [24]: 128 µg/mL (≈ 302 µM); MIC [25]: 128 µg/mL (≈ 302 µM); MIC [26]: 64 µg/mL (≈ 151 µM) |
